Assay results as given in paper PMC3836752 (Organic letters, 2013).

How the values were obtained:
BamL [1] = target: T1, BamL (Bacillus velezensis, UniProt D3VMM1); test: ITC binding assay with BamL; settings: for Kd: BamL
T1 sequence (D3VMM1 1-270): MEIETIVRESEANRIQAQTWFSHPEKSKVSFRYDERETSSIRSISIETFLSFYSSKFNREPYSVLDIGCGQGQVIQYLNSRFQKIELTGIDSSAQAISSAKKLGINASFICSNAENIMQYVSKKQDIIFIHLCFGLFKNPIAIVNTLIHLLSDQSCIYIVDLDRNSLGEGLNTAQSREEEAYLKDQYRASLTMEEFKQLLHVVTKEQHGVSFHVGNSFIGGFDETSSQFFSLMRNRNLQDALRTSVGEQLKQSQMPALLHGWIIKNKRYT
Procedure, shortened: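 Test compounds were titrated with BamL by isothermal titration calorimetry. The binding isotherms were fitted to give Kd and thermodynamic binding parameters. The same titration was applied to a minimal arginine amide ligand.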

BamL [2] = target: T1, BamL; test: BamL methylation assay, ESI-MS endpoint / LC-MS; type: biochemical; settings: for conversion into dimethylated product / dimethylation by BamL: condition A: 16 h endpoint assay, BamL in the presence of SAM, ESI-MS/HRMS and LC-MS
Procedure, shortened: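 Test compounds were incubated with BamL and scored as substrates by conversion of starting material. Two conditions were used: a standard assay, and a more stringent 1 h assay (condition B) with lower enzyme and substrate concentrations for finer resolution of substrate efficiency.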

BamL [3] = target: T1, BamL; settings: cited from earlier work; for processing by BamL: Arg-containing tetrapeptides as substrate mimics
Bacillus anthracis = settings: against Bacillus anthracis; ref 1b; cited from earlier work

| Compound | Kd (BamL [1]) [nM] | conversion into dimethylated product (BamL [2]) | dimethylation by BamL (BamL [2]) | processing by BamL (BamL [3]) | other results |
| --- | --- | --- | --- | --- | --- |
| C=CCOC(=O)c1csc([C@@H](N)CCCNC(=N)N)n1 [compound 2] | 2200 | left detectable levels of unconverted starting material | dimethylated by BamL | – | increase in affinity for BamL versus 17 (2 vs. 17) (BamL [1]; addition of a single thiazole to Arg-NH2): two orders of magnitude |
| CCOC(=O)c1csc(-c2nc(-c3csc([C@@H](N)CCCNC(=N)N)n3)oc2C)n1 [compound 3] | 1700 | full conversion | dimethylated by BamL | – | affinity for BamL relative to monoazole 2 (BamL [1]): marginally higher affinity; thermodynamic origin of stronger interaction compared to 2 (BamL [1]; analysis of Gibbs free energy terms, 3 compared to 2): primarily entropically driven; processing by BamL compared to 2 (BamL [2]; 3 compared to 2, differences in affinity not solely responsible): enhanced processing; conversion into dimethylated product (reaction completeness) (BamL [2]; condition B: more stringent 1 h assay, lower concentrations of enzyme and substrate, ESI-MS): nearly complete; reaction efficiency with BamL (BamL [2]; three azole rings compared with one azole, conditions A and B): reaction efficiency increases substantially |
| N=C(N)NCCC[C@H](N)C(N)=O [compound 17, Arg-NH2] | – | – | – | – | conversion to (CH3)2-Arg-NH2 by BamL (BamL [3]): inefficiently converted |
| RAAA | – | – | – | unprocessed by BamL | – |
| RGGG | – | – | – | unprocessed by BamL | – |
| plantazolicin [PZN] | – | – | – | – | antibacterial action (Bacillus anthracis): highly discriminating antibacterial action against Bacillus anthracis |
